Key:
Assay type in all cases: functional, cell-based
HCT-116 = experiment: Antiproliferative activity against human HCT-116 cells harboring wild type p53 overexpressing MDM2 assessed as inhibition of cell growth incubated for 48 hrs by MTS assay; conditions: HCT-116, 48 h
Procedure, shortened: (§1)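 MTS viability: cells seeded 1×10^4/well (HCT116), 3×10^3/well (SJSA-1, LNCaP), 5×10^3/well (MCF-7), treated ~24 h after plating with DMSO-stock compounds serially diluted in medium (final DMSO ≤0.1%). Ten or more concentrations over 1–100 µM, duplicates, ≥3 independent runs. Exposure 48 h (HCT116), 72 h (MCF-7), 96 h (SJSA-1, LNCaP). MTS 0.5 mg/mL added for 15–30 min, A490. IC50 from four-parameter variable-slope fit.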

SJSA-1 = experiment: Antiproliferative activity against human SJSA-1 cells harboring wild type p53 overexpressing MDM2/4 assessed as inhibition of cell growth incubated for 96 hrs by MTS assay; conditions: SJSA-1, 96 h; procedure, shortened: as §1
LNCaP = experiment: Antiproliferative activity against human LNCaP cells harboring wild type p53 overexpressing MDM2/4 assessed as inhibition of cell growth incubated for 96 hrs by MTS assay; procedure, shortened: as §1
MCF7 = experiment: Antiproliferative activity against human MCF7 cells harboring wild type p53 overexpressing MDM2/4 assessed as inhibition of cell growth incubated for 72 hrs by MTS assay; conditions: MCF7, 72 h; procedure, shortened: as §1

Structure (SMILES) | IC50 (HCT-116) [µM] | other results
CCOC(=O)C1=NN(C2CCCCC2)C2(C(=O)Nc3cc(Cl)ccc32)C1c1cccc(Cl)c1F (stereo not drawn) | 23.6 | IC50 (SJSA-1): 12.6 µM
CCOC(=O)C1=NN(C(C)(C)C)C2(C(=O)Nc3cc(Cl)c(F)cc32)C1c1cccc(F)c1 (stereo not drawn) | 41.9 | –
CCOC(=O)C1=NN(C(C)(C)C)C2(C(=O)Nc3cc(Cl)ccc32)C1c1ccc(Cl)cc1 (stereo not drawn) | 30.2 | –
CCOC(=O)C1=NN(C(C)(C)C)C2(C(=O)Nc3cc(Cl)ccc32)C1c1ccc(F)cc1 (stereo not drawn) | 49.9 | –
CC(C)(C)N1N=C(C(=O)NCCc2ccc(O)cc2)C(c2cccc(Cl)c2F)C12C(=O)Nc1cc(Cl)ccc12 (stereo not drawn) | 30.2 | –
CC(C)(C)N1N=C(C(=O)O)C(c2cccc(Cl)c2F)C12C(=O)Nc1cc(Cl)ccc12 (stereo not drawn) | > 100 | –
CCOC(=O)C1=NN(C(C)(C)C)C2(C(=O)Nc3cc(Cl)c(F)cc32)C1c1cccc(Cl)c1F (stereo not drawn) | 35.1 | –
CCOC(=O)C1=NN(c2ccccc2)C2(C(=O)Nc3cc(Cl)ccc32)C1c1cccc(F)c1 (stereo not drawn) | 29.9 | –
CC(C)(C)N1N=C(C(=O)NCCO)C(c2cccc(Cl)c2F)C12C(=O)Nc1cc(Cl)ccc12 (stereo not drawn) | > 50 | –
CCOC(=O)C1=NN(C2CCCCC2)C2(C(=O)Nc3cc(Cl)ccc32)C1c1cccc(F)c1 (stereo not drawn) | 27.5 | IC50 (LNCaP): 13.1 µM
O=C(Nc1cccc(-n2cccn2)c1)C1=NN(c2ccc(Cl)cc2)C2(C(=O)Nc3cc(Cl)ccc32)C1c1cccc(O)c1 (stereo not drawn) | 20.9 | IC50 (LNCaP): 11.5 µM; IC50 (MCF7): 12.4 µM; IC50 (SJSA-1): 17.4 µM
CCOC(=O)C1=NN(C2CCCCC2)C2(C(=O)Nc3cc(Cl)ccc32)C1c1ccc(Cl)cc1 (stereo not drawn) | 39.1 | –
CCOC(=O)C1=NN(C2CCCCC2)C2(C(=O)Nc3cc(Cl)ccc32)C1c1cccc(Cl)c1 (stereo not drawn) | 25.5 | –
